Here are results for 2 compounds from paper PMC9002156 (Journal of Biomedical Research, 2022).

Where two headings read alike, the source gives them in different places.

The nature of data set [1]: Stability of stock solutions in acetonitrile. The class given is physicochemical. The note with it: in acetonitrile at −20 °C. Put shortly:
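Separate acetonitrile stocks were made: 10 μg/mL for each analyte and 1 mg/mL for the internal standard. They were vortexed, briefly sonicated and stored at −20 °C. Analyte stability was examined after 2 months at −20 °C. Read-out was LC-MS/MS quantification.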

Data set [2] in a line: Plasma concentrations in CAD patients after oral Plavix 75 mg. The class given is in vivo. The note with it: human. Put shortly:
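Venous blood (3 mL) from CAD patients was drawn into EDTA/DTT tubes before dosing and at 0.5, 1, 2, 2.5, 3, 3.5, 6, 8, 12 and 24 h after dosing. MPB (500 mmol/L stock) was added at once, then spun 16 000 g for 10 min and held at −80 °C. Read-out was LC-MS/MS on C18 at 40 °C, 0.1% formic acid:acetonitrile (1:19), 1 mL/min. Thiol metabolite was measured as derivative. Calibration used peak area with internal standard, weighted 1/x2. Mean±SD, n=3.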

The format of data set [3] is in vitro ADME, human. To be noted: mean±SD; for Found, after three-thaw cycles / Found, at –80 °C for 45 days / Found, plasma at room temperature for 8 hours: human plasma; for Found, extract at room temperature for 8 hours / Found, extract in the auto-sampler at 4 °C for 24 hours: plasma extract.
The next data set concerns carboxylesterases. To be noted: cited from earlier work.
A further data set has as its system CYP2C19. The note with it: cited from earlier work.

Take `CC#C[C@]1(O)CC[C@H]2[C@@H]3CCC4=CC(=O)CCC4=C3[C@@H](c3ccc(N(C)C)cc3)C[C@@]21C` [IS, Mifepristone]: the “Time stock solutions were stable” value in data set [1] was “at least 2 months”.
On to `COC(=O)[C@H](c1ccccc1Cl)N1CCc2sccc2C1` [Clopidogrel, (+)-(S)-methyl 2-(2-chlorophenyl)-2-(6,7-dihydrothieno[3,2-c]pyridine-5(4H)-yl)acetate], for which, in data set [2], the Cmax (in general, the maximum level reached in the sampled fluid or tissue) was determined as 17 ng/mL. In addition, in data set [3] (added 0.2 ng/mL), the “Found, after three-thaw cycles” value turned out to be 0.2 ± 0.0 ng/mL; the “Found, at –80 °C for 45 days” value is 0.2 ± 0.0 ng/mL; the “Found, plasma at room temperature for 8 hours” value was 0.2 ± 0.0 ng/mL; the “Found, extract at room temperature for 8 hours” value was 0.2 ± 0.0 ng/mL. For the same compound, the “Found, extract in the auto-sampler at 4 °C for 24 hours” value in data set [3] (added 0.2 ng/mL) worked out at 0.2 ± 0.0 ng/mL. Moreover, in data set [3] (added 10 ng/mL), the “Found, after three-thaw cycles” value was 10.1 ± 0.8 ng/mL; the “Found, at –80 °C for 45 days” value came to 10.1 ± 0.2 ng/mL; the “Found, plasma at room temperature for 8 hours” value turned out to be 10.4 ± 0.8 ng/mL; the “Found, extract at room temperature for 8 hours” value is 10.0 ± 1.4 ng/mL. Also, the “Found, extract in the auto-sampler at 4 °C for 24 hours” value in data set [3] (added 10 ng/mL) is 10.0 ± 0.8 ng/mL. In addition, the “Time stock solutions were stable” value in data set [1] is given as “at least 2 months”. Further, in the data set with carboxylesterases, the “Portion hydrolyzed into inactive metabolites by carboxylesterases” value is given as “approximately 85%”. For the same compound, in the data set on CYP2C19 (2-Oxo-CLP to active metabolite), the “Contribution of CYP2C19 to metabolism, second step” value was 20%. Moreover, the “Contribution of CYP2C19 to metabolism, first step” value in the data set with CYP2C19 (clopidogrel metabolized to 2-Oxo-CLP) is 45%.
